Measurements as given in ChEMBL document CHEMBL1146563, “CT2108A and B: New fatty acid synthase inhibitors as antifungal agents” (J Nat Prod, 2003).
≈ marks a conversion by molar mass, not a printed value. Calls of active or inactive are those of the source. The rule behind the calls is not given here.

Key:
Cryptococcus neoformans [1] = experiment: Antifungal activity against Cryptococcus neoformans after 24 hrs; type: functional
Procedure, shortened: (§1)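 Minimum inhibitory concentration against clinical isolates, read at 24 h and at 48 h. Isolates tested: C. albicans 4, C. tropicalis 1, C. lusitaniae 3, C. guilliermondii 1, C. krusei 3, C. glabrata 3, C. parapsilosis 4, C. dubliniensis 2, S. cerevisiae 4, Cryptococcus neoformans 2, Cryptococcus laurentii 2.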

Nakaseomyces glabratus [2] = experiment: Antifungal activity against Candida glabrata after 24 hrs; type: functional; procedure, shortened: as §1
Saccharomyces cerevisiae [3] = experiment: Antifungal activity against Saccharomyces cerevisiae after 24 hrs; type: functional; procedure, shortened: as §1
Candida albicans [4] = experiment: Antifungal activity against Candida albicans after 48 hrs; type: functional; procedure, shortened: as §1
Candida dubliniensis [5] = experiment: Antifungal activity against Candida dubliniensis after 24 hrs; type: functional; procedure, shortened: as §1
Cryptococcus neoformans [6] = experiment: Antifungal activity against Cryptococcus neoformans after 48 hrs; type: functional; procedure, shortened: as §1
Pichia kudriavzevii [7] = experiment: Antifungal activity against Candida krusei after 48 hrs; type: functional; procedure, shortened: as §1
Candida parapsilosis [8] = experiment: Antifungal activity against Candida parapsilosis after 48 hrs; type: functional; settings: Lodderomyces parapsilosis; procedure, shortened: as §1
[9] = Inhibition of Candida albicans SC5314 FAS by spectrophotometry
Candida parapsilosis [10] = experiment: Antifungal activity against Candida parapsilosis after 24 hrs; type: functional; settings: Lodderomyces parapsilosis; procedure, shortened: as §1
[11] = system: Meyerozyma guilliermondii; experiment: Antifungal activity against Candida guilliermondii after 24 hrs; type: functional; procedure, shortened: as §1
Fatty acid synthase = Fatty acid synthase (Homo sapiens, UniProt P49327); experiment: Inhibition of FAS in human ZR-75-1 cells by spectrophotometry; type: cell-based
Chain of Fatty acid synthase (P49327 whole entry): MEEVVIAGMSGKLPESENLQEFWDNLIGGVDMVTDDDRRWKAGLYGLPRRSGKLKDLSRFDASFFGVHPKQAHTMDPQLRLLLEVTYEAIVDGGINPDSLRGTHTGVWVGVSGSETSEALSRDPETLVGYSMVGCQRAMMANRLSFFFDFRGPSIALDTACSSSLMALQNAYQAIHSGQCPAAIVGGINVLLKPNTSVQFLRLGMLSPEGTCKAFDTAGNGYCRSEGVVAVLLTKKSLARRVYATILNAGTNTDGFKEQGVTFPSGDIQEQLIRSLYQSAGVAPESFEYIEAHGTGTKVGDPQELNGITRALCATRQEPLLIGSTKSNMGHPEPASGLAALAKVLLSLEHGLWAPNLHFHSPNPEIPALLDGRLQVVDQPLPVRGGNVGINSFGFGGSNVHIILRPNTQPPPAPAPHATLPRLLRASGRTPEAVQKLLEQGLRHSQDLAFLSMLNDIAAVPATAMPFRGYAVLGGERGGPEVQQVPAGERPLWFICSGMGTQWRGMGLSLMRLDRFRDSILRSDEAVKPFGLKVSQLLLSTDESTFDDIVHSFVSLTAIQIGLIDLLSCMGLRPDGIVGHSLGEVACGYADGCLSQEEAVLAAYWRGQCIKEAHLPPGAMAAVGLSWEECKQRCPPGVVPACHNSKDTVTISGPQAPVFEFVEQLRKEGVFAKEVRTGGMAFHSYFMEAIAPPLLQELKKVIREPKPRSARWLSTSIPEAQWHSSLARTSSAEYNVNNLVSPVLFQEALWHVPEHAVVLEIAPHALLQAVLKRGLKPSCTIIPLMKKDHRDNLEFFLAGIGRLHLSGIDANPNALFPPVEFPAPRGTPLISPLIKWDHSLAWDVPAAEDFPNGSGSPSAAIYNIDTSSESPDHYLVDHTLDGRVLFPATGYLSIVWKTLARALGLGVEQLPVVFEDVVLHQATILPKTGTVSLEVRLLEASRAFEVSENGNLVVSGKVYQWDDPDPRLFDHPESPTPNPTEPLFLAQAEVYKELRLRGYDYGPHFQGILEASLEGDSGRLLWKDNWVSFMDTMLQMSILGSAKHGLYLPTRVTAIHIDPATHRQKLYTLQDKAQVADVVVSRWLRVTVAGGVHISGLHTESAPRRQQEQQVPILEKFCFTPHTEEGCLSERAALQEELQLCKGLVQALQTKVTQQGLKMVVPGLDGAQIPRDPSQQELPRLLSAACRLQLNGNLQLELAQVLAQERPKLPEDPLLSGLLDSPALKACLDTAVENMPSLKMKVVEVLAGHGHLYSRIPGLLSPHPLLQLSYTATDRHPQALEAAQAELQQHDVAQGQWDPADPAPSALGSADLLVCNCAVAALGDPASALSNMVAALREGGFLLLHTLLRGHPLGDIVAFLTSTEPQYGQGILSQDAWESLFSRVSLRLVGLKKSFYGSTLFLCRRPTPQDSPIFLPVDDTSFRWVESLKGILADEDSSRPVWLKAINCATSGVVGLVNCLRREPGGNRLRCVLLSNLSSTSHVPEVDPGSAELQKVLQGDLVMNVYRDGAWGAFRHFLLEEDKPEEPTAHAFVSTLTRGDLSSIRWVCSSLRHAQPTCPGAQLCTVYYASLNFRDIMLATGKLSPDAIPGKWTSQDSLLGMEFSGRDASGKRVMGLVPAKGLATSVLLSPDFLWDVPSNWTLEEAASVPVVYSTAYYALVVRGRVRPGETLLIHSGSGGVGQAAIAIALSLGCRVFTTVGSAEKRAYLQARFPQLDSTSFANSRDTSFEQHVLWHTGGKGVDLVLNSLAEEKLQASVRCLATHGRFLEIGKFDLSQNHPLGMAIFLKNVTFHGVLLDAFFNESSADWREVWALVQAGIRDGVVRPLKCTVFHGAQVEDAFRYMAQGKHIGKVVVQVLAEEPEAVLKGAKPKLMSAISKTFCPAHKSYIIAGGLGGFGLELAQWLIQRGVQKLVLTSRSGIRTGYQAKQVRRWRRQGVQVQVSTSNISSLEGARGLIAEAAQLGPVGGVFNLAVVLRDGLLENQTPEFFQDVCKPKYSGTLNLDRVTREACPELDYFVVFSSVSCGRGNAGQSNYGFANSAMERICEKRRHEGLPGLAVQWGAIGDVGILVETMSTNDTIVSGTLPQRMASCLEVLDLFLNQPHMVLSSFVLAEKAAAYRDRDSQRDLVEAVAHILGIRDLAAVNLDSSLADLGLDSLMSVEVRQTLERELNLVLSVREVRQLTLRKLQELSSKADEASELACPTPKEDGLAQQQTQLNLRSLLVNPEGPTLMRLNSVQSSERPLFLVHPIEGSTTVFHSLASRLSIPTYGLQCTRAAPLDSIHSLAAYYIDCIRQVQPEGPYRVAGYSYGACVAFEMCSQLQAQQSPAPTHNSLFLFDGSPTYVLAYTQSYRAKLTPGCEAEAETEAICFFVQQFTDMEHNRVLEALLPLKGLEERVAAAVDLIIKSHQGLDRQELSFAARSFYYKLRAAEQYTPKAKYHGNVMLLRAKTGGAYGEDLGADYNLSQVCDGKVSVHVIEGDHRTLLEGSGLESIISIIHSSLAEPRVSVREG

Candida albicans [12] = experiment: Antifungal activity against Candida albicans after 24 hrs; type: functional; procedure, shortened: as §1
Candida dubliniensis [13] = experiment: Antifungal activity against Candida dubliniensis after 48 hrs; type: functional; procedure, shortened: as §1
Candida albicans [14] = experiment: Antifungal activity against Candida albicans assessed as clear zone of inhibition by disk diffusion assay; type: functional
Procedure, shortened: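 Disk diffusion on C. albicans; the zone of inhibition is measured in mm.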

Candida albicans [15] = experiment: Antifungal activity against Candida albicans by microdilution spectrophotometric method in presence of mysteric acid; type: functional
Procedure, shortened: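 Growth inhibition of C. albicans in a medium supplemented with 1.0% Tween 40 and 0.03% mysteric acid (long-chain fatty acids).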

Saccharomyces cerevisiae [16] = experiment: Antifungal activity against Saccharomyces cerevisiae after 48 hrs; type: functional; procedure, shortened: as §1
Pichia kudriavzevii [17] = experiment: Antifungal activity against Candida krusei after 24 hrs; type: functional; procedure, shortened: as §1
Papiliotrema laurentii [18] = experiment: Antifungal activity against Cryptococcus laurentii after 24 hrs; type: functional; procedure, shortened: as §1
Candida tropicalis [19] = experiment: Antifungal activity against Candida tropicalis after 48 hrs; type: functional; procedure, shortened: as §1
Clavispora lusitaniae [20] = experiment: Antifungal activity against Candida lusitaniae after 24 hrs; type: functional; procedure, shortened: as §1
Candida tropicalis [21] = experiment: Antifungal activity against Candida tropicalis after 24 hrs; type: functional; procedure, shortened: as §1
Papiliotrema laurentii [22] = experiment: Antifungal activity against Cryptococcus laurentii after 48 hrs; type: functional; procedure, shortened: as §1
Candida albicans [23] = experiment: Antifungal activity against Candida albicans by microdilution spectrophotometric method; type: functional
[24] = system: Meyerozyma guilliermondii; experiment: Antifungal activity against Candida guilliermondii after 48 hrs; type: functional; procedure, shortened: as §1
Nakaseomyces glabratus [25] = experiment: Antifungal activity against Candida glabrata after 48 hrs; type: functional; procedure, shortened: as §1
Clavispora lusitaniae [26] = experiment: Antifungal activity against Candida lusitaniae after 48 hrs; type: functional; procedure, shortened: as §1
Candida albicans [27] = experiment: Antifungal activity against Candida albicans assessed as hazy zone of inhibition by disk diffusion assay; type: functional
Procedure, shortened: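 Disk diffusion on C. albicans; the zone of growth inhibition around the disk is read and reported as diameter in mm.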

Compound | MIC (Cryptococcus neoformans [1]) [µg/mL] | MIC (Nakaseomyces glabratus [2]) [µg/mL] | MIC (Saccharomyces cerevisiae [3]) [µg/mL] | MIC (Candida albicans [4]) [µg/mL] | MIC (Candida dubliniensis [5]) [µg/mL] | MIC (Cryptococcus neoformans [6]) [µg/mL] | MIC (Pichia kudriavzevii [7]) [µg/mL] | MIC (Candida parapsilosis [8]) [µg/mL] | IC50 [9] [µg/mL] | MIC (Candida parapsilosis [10]) [µg/mL] | MIC [11] [µg/mL] | IC50 (Fatty acid synthase) [mM] | MIC (Candida albicans [12]) [µg/mL] | MIC (Candida dubliniensis [13]) [µg/mL] | inhibition zone (IZ) (Candida albicans [14]) [mm] | MIC (Candida albicans [15]) [µg/mL] | MIC (Saccharomyces cerevisiae [16]) [µg/mL] | MIC (Pichia kudriavzevii [17]) [µg/mL] | MFC (Candida albicans [23]) [µg/mL] | MIC (Candida albicans [23]) [µg/mL] | further results
C/C=C/C=C/C=C/C1=CC2=CC(=O)[C@](C)(OC(=O)C[C@H](C)O)C(=O)C2=CO1 | < 1.6 | 25 (≈ 67.5 µM) | 8.2 (≈ 22.1 µM) | 7.8 (≈ 21.1 µM) | 12.5 (≈ 33.7 µM) | < 1.6 | 50 (≈ 135 µM) | 50 (≈ 135 µM) | 250 (≈ 675 µM) | 14.8 (≈ 40 µM) | < 1.6 | > 2.7 | 7.8 (≈ 21.1 µM) | 12.5 (≈ 33.7 µM) | 10 | 50 | 25 (≈ 67.5 µM) | 25 (≈ 67.5 µM) | 6.25 (≈ 16.9 µM) | 3.13 (≈ 8.45 µM) | MIC (Papiliotrema laurentii [18]): < 1.6 µg/mL; MIC (Candida tropicalis [19]): 6.25 µg/mL (≈ 16.9 µM); MIC (Clavispora lusitaniae [20]): 16.3 µg/mL (≈ 44 µM); MIC (Candida tropicalis [21]): 6.25 µg/mL (≈ 16.9 µM); MIC (Papiliotrema laurentii [22]): < 1.6 µg/mL; MIC [24]: 1.6 µg/mL (≈ 4.32 µM); MIC (Nakaseomyces glabratus [25]): 50 µg/mL (≈ 135 µM); MIC (Clavispora lusitaniae [26]): 41.6 µg/mL (≈ 112 µM)
C/C=C/C=C/C=C/C1=CC2=CC(=O)[C@](C)(OC(=O)C[C@H](C)O)C(=O)C23OC3O1 (stereo not given in full) | 25 (≈ 64.7 µM) | 29.2 (≈ 75.6 µM) | 5.9 (≈ 15.3 µM) | 7.8 (≈ 20.2 µM) | 9.4 (≈ 24.3 µM) | 3.12 (≈ 8.07 µM) | 25 (≈ 64.7 µM) | 62.5 (≈ 162 µM) | 160 (≈ 414 µM) | 15.6 (≈ 40.4 µM) | < 1.6 | > 2.59 | 3.9 (≈ 10.1 µM) | 18.8 (≈ 48.7 µM) | 8 | 50 | 20.3 (≈ 52.5 µM) | 12.5 (≈ 32.3 µM) | 25 (≈ 64.7 µM) | 6.25 (≈ 16.2 µM) | Activity (Papiliotrema laurentii [18]): Active; MIC (Clavispora lusitaniae [20]): 8.3 µg/mL (≈ 21.5 µM); MIC (Papiliotrema laurentii [22]): 6.25 µg/mL (≈ 16.2 µM); MIC [24]: 1.6 µg/mL (≈ 4.14 µM); MIC (Nakaseomyces glabratus [25]): 83.3 µg/mL (≈ 216 µM); MIC (Clavispora lusitaniae [26]): 37.5 µg/mL (≈ 97 µM)
C/C=C/C/C=C/CCC(=O)[C@H]1O[C@H]1C(N)=O [CERULENIN] |  |  |  |  |  |  |  |  | 0.5 (≈ 2.24 µM) |  |  | 0.00224 |  |  |  | > 1000 |  |  | 5 (≈ 22.4 µM) | 5 (≈ 22.4 µM) | inhibition zone (IZ) (Candida albicans [27]): 20 mm
